# Published values gathered from unrelated publications.
# Target: Serine/threonine-protein kinase BRSK1 (BRSK1, Homo sapiens, UniProt Q8TDC3)
# Residues used in one study (Q8TDC3 1-778): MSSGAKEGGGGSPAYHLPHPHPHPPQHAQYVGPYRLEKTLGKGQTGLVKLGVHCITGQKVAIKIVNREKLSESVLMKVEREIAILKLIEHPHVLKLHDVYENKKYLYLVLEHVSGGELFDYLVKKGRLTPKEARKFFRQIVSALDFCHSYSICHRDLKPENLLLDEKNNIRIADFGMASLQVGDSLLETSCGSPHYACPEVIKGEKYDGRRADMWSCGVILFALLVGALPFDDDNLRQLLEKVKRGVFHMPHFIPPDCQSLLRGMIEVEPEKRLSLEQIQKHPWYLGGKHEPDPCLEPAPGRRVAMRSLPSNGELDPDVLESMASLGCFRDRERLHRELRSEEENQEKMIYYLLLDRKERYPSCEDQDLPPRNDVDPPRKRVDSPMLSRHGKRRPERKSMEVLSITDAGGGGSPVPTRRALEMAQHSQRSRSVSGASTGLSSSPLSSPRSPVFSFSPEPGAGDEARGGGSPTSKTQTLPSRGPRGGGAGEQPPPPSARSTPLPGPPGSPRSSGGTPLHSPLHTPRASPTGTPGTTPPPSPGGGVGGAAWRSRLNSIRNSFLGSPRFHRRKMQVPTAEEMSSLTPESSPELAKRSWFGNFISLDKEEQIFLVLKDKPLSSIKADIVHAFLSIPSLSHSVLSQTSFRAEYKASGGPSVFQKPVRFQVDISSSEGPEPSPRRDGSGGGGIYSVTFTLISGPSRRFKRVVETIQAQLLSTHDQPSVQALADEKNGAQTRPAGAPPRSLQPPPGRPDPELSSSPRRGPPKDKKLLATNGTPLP
SMILES,observed,action,method,tested at,quantity,value
Nc1ncc(-c2nc(N3CCOCC3)nc(N3CCOCC3)n2)c(C(F)F)n1,binding,,competition with immobilised ligand,10 µM,remaining binding,91%
N#CC1(c2ccccn2)CCN(Cc2cc(C(=O)O)c(=O)n3ccccc23)CC1,cell-free assay,,competition with immobilised ligand,1 µM,remaining binding,100%
CC(C)(C)c1cc(C=C(C#N)C#N)cc(Br)c1O,enzyme activity,inhibitor,,0.5 µM,remaining activity,94%
Cn1cc(-c2cc(F)cc(N3CCn4c(cc5c4CCCC5)C3=O)c2CO)cc(Nc2ccc(N3CCN(C4COC4)CC3)cn2)c1=O,enzyme activity,inhibitor,,0.1 µM,inhibition,12%
Cc1nn(C)cc1-c1nc2c(N3CCN(Cc4ccc(Cl)cc4)CC3)c(Cl)cnc2[nH]1,binding,,competition with immobilised ligand,1 µM,remaining binding,100%
Cn1cncc1[C@@](O)(COc1ccc(C#N)cc1-c1ccc(OC(F)(F)F)cc1)c1ccc(C#N)cc1,cell-free assay,,competition with immobilised ligand,1 µM,remaining binding,86%
COc1ncccc1-c1cnn2ccc(N3CCN(C(=O)OC(C)C)CC3)nc12,binding,,competition with immobilised ligand,1 µM,remaining binding,93%
Cn1cc(-c2cccc(N3CCc4c(sc5c4CC(C)(C)C5)C3=O)c2CO)cc(Nc2ccncn2)c1=O,enzyme activity,inhibitor,,1 µM,inhibition,3%
O=c1[nH]c2ccccc2n1C1CCN(Cc2ccc(-c3[nH]c4cc5ncnc5cc4nc3-c3ccccc3)cc2)CC1,cell-free assay,,,0.5 µM,remaining signal,98.3%
